B1: tRNA (parent)
chain: GUUCCGUUGGCGUAAUGGUAACGCGUCUCCCUCCUAAGGAGAAGACUGCGGGUUCGAGUCCCGUACGGAACG

This sample holds only a part of the variants without activity.

Variants of B1 are the subject of this series. The experiment in a line: yeast fitness relative to wild type (ratio to wild type); higher = fitter; tRNA-Arg(CCU), competitive growth, 37 C, YPD. The method, boiled down: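 Changes in genotype frequencies gave Darwinian fitness relative to wild type. Frequencies were read by 100-nucleotide paired-end sequencing of gene amplicons before and after pooled Saccharomyces cerevisiae strains, carrying tRNA-Arg(CCU) gene variants at the native locus, were competed in YPD at 37°C for 24 hours in six replicates. A genotype was kept only with ≥ 100 starting reads, and estimates < 0.5 were set to 0.5.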
Regarding GUUCCGUUGGUGUAAUGGUAACGCGUCUCCCUCCUAAGGAGAAGACUGCGGGUUCGGGCCCCGUACAGAACG [C11U A57G U59C G67A], the yeast fitness is at most 0.5.

Consider GUUCCGUUGGUGUAAUGGUAACGCGUCUCCCUCCUAAGGAGAAGCCUGCGGGUUCGAGUCCGGUCCGGAACG [C11U A45C C62G A65C], for which the yeast fitness was at most 0.5.

On to GUUCCGUUGGUGUAAUGGUAACGCGUCUCCCUCCUAAGGAGAAGUCUGCGGGUUCGAGUCCCGUACGGCACG [C11U A45U A69C], for which the yeast fitness worked out at 0.874.

Take GUUCCGUUGGUGUAAUGGUAACGCGUCUCCCUCCUAAGGAGAAGUCUGCGGGUUCGAGUCCCGUACGGUACG [C11U A45U A69U]: the yeast fitness came out at 0.915.

With GUUCCGUUGGUGUAAUGGUAACGCGUCUCCCUCCUAAGGAGAAGACUGCGGGUUCGAGUCCCGUUAGGAACG [C11U A65U C66A], the yeast fitness was at most 0.5.

As for GUUCCGUUGGUGUAAUGGUAACGCGUCUCCCUCCUAAGGAGAAGACUGCGGGUUCGAGUCCCGUUCGGAGCG [C11U A65U A70G], the yeast fitness was determined as 0.696.

For GUUCCGUUGGUGUAAUGGUAACGCGUCUCCCUCCUAUGGAGAAGACUGCGGGUUCGAGUCCCGUACGGAACG [C11U A37U], the yeast fitness came to 0.808.

For GUUCCGUUGGUGUAAUGGUAACGCGUCUCCCUCCUAAGGUGAAGACUGCCGGUUCGACACCCGUACGGAACG [C11U A40U G50C G58C U59A], the yeast fitness was 0.564.

In the case of GUUCCGUUGGUGUAAUGGUAACGCGUCUCCCUCCUAAGGGGAAGACUGCGGGUUCGAGUCCCGUACCGUACG [C11U A40G G67C A69U], the yeast fitness was found to be 0.574.

As for GUUCCGUUGGUGUAAUGGUAACGCGUCUCCCUCCUAGGGAGAAGACUGCGGGUACGAGGCCCGUACGGAACG [C11U A37G U54A U59G], the yeast fitness was at most 0.5.

As to GUUCCGUUGGUGUAAUGGUAACGCGUCUCCCUCCUAAGGAGUAGACUGCGGGUUCGAGUACCGUUCGGAACG [C11U A42U C60A A65U], the yeast fitness was 0.553.

GUUCCGUUGGUGUAAUGGUAACGCGUCUCCCUCCUAUGGAGAAGACUGGGGGUUCGAGUCCCGUACGGAACG [C11U A37U C49G]: the yeast fitness was at most 0.5.

Take GUUCCGUUGGUGUAAUGGUAACGCGUCUCCCUCCUAAGGAGAAGCCUGCGGGUUCGAGUCCCGUACGGAUCG [C11U A45C A70U]: the yeast fitness came to 0.582.

As to GUUCCGUUGGUGUAAUGGUAACGCGUCUCCCUCCUAAGGAGAGGACUGCGGGUUCGCGUCCCGUACGGAACG [C11U A43G A57C], the yeast fitness was at most 0.5.

For GUUCCGUUGGUGUAAUGGUAACGCGUCUCCCUCCUAUGGAGAAGACUGCGGGUUCGAGUUCCGUACGGAACG [C11U A37U C60U], the yeast fitness worked out at 0.539.

Take GUUCCGUUGGUGUAAUGGUAACGCGUCUCCCUCCUAAGGUGAAGACUGCGGGUUUGAGUCCCGUACGAAACG [C11U A40U C55U G68A]: the yeast fitness was at most 0.5.

Consider GUUCCGUUGGUGUAAUGGUAACGCGUCUCCCUCCUAAGGAGAUGACUGCGGGUUCGAGUCCCCUACGGAACG [C11U A43U G63C], for which the yeast fitness amounted to 0.558.

Regarding GUUCCGUUGGUGUAAUGGUAACGCGUCUCCCUCCUAAGGAGAAGACUGCGGGUUCGAGUCCCGUUCGGCACG [C11U A65U A69C], the yeast fitness stood at 0.588.

Take GUUCCGUUGGUGUAAUGGUAACGCGUCUCCCUCCUAAGGAGGAGACUACGGGUUCGAGUCCCGUACGGAACG [C11U A42G G48A]: the yeast fitness is 0.678.

Regarding GUUCCGUUGGUGUAAUGGUAACGCGUCUCCCUCCUAAGGGGACGACUGCGGGUUCAAGUCCCGUACGGAACG [C11U A40G A43C G56A], the yeast fitness is 0.578.

Take GUUCCGUUGGUGUAAUGGUAACGCGUCUCCCUCCUAAGGGGAAGAAUGCGGGUUCGAGUCCCGUACGGAACG [C11U A40G C46A]: the yeast fitness worked out at 0.792.

On to GUUCCGUUGGUGUAAUGGUAACGCGUCUCCCUCCUAAGGAGUAGACUGCGGGUUCGAGUCCCGUACCGAACG [C11U A42U G67C], for which the yeast fitness turned out to be 0.536.

As to GUUCCGUUGGUGUAAUGGUAACGCGUCUCCCUCCUAAGGAGAAGACUGCGGGUUCGAGUCCCGUUCGCAACG [C11U A65U G68C], the yeast fitness turned out to be 0.592.

Consider GUUCCGUUGGUGUAAUGGUAACGCGUCUCCCUCCUAAGGAGGAGACUGCGGGUUCGAGCCUCGUACGGAACG [C11U A42G U59C C61U], for which the yeast fitness is at most 0.5.

As for GUUCCGUUGGUGUAAUGGUAACGCGUCUCCCUCCUAAGGAGAGGACUGCGGGUUCGAGUCCCGUACGGAACG [C11U A43G], the yeast fitness was 0.945.

For GUUCCGUUGGUGUAAUGGUAACGCGUCUCCCUCCUAAGGUGAAGACUGCGGGUUCGAGUCCCGUAGGGAACG [C11U A40U C66G], the yeast fitness was at most 0.5.

Regarding GUUCCGUUGGUGUAAUGGUAACGCGUCUCCCUCCUAAGGAGAUGACUGCGGGUUCGAGUCCCGUACGGAGCG [C11U A43U A70G], the yeast fitness was 0.738.

With GUUCCGUUGGUGUAAUGGUAACGCGUCUCCCUCCUAAGGAGAAGGGAGCGGGUUCGAGUCCGGUCCGGAACG [C11U A45G C46G U47A C62G A65C], the yeast fitness came out at 0.533.

As to GUUCCGUUGGUGUAAUGGUAACGCGUCUCCCUCCUAAGGCGAUGACUGCGGGAUCGAGUCCCGUACGGAACG [C11U A40C A43U U53A], the yeast fitness is at most 0.5.

GUUCCGUUGGUGUAAUGGUAACGCGUCUCCCUCCUAAGGAGAAGCCUGCGAGUUCGAGUCCCGUACGGAACG [C11U A45C G51A]: the yeast fitness came out at 0.611.

For the variant GUUCCGUUGGUGUAAUGGUAACGCGUCUCCCUCCUAAGGAGAAGGCUGCGGGUUCGAAUCCCGUGCGGAACG [C11U A45G G58A A65G], the yeast fitness is 1.11.

As for GUUCCGUUGGUGUAAUGGUAACGCGUCUCCCUCCUAAGGAGAAGACUGCGGGUUCGAGUCCCGUACGGACCG [C11U A70C], the yeast fitness was determined as 0.898.

On to GUUCCGUUGGUGUAAUGGUAACGCGUCUCCCUCCUAAGGAGAAGACUGCGGGUUCGAGUCCCGUACGGAUCG [C11U A70U], for which the yeast fitness came out at 0.88.

With GUUCCGUUGGUGUAAUGGUAACGCGUCUCCCUCCUAAGGAGUAGACUGCGGGUUCGAGUCCCGUAAGGAACG [C11U A42U C66A], the yeast fitness came to 0.51.

As to GUUCCGUUGGUGUAAUGGUAACGCGUCUCCCUCCUAAGGAGACGACUGCGGGUUCAAGUCCCGUACGGAACG [C11U A43C G56A], the yeast fitness turned out to be 0.692.

On to GUUCCGUUGGUGUAAUGGUAACGCGUCUCCCUCCUAAGGAGAUGAGUGCGGGUUCGAGUCCCGUACGGAACG [C11U A43U C46G], for which the yeast fitness was determined as 0.723.

Take GUUCCGUUGGUGUAAUGGUAACGCGUCUCCCUCCUAAGGAGAAGACUGCGGGUUCGAGUCCCGUGCGGAACG [C11U A65G]: the yeast fitness came to 0.935.

(Values after the RNAGym collection of RNA variant scans (doi:10.1126/science.aae0568).)
